WT yeast gro inh: growth inhibition of WT yeast, mitochondrial fusion screen; 2.1% of 190,000 active; AID 1362; mitochondrial fusion phenotypic screen, WT strain; inhibition, % at 10 µM; in the data active means inhibition above about 58%; tested in S. cerevisiae
PMI act: activators of human phosphomannose isomerase | purified human PMI, coupled resazurin fluorescence, 20 min; hits give high values; 1 = vehicle control, 0 substrate-free wells | activation factor at 20 µM | 0.005% of 190,000 active | AID 1214;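 active means activation factor of 2 or more at 20 µM, relative to plate controls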
Target sequence (P34949 whole entry, looked up): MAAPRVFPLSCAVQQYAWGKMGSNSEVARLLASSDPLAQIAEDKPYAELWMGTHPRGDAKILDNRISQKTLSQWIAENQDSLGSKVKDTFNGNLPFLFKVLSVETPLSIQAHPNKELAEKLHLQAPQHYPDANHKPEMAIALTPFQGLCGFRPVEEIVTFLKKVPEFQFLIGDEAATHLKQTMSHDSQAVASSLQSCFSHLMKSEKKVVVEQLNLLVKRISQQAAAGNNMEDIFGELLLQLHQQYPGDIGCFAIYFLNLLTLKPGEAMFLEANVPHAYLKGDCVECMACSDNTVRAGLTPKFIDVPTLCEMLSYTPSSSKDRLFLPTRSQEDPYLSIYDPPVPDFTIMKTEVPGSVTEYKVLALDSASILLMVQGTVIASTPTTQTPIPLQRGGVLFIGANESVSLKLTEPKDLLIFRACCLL
PMI act satM6P: PMI (human) activation, high substrate; coupled PMI enzyme assay, resazurin fluorescence, 20 min; hits give high values; 1 = untreated enzyme, 0 = substrate-free blank; P34949; AID 1216; 0.34% of 190,000 active; activation factor at 20 µM;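 active means activation factor of 2 or more at 20 µM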
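assay system = human phosphomannose isomerase with PGI, G6PDH, diaphorase coupling enzymes | quantity = 15 ng/mL PMI | incubation = enzyme reaction with compound 20 min at room temperature | medium = HEPES pH 7.4 buffer with MgCl2 and Tween-20 | compound dosing = one concentration, 20 µM, in 1% DMSO | measured by = Diaphorase-driven resazurin-to-resorufin fluorescence, excitation 544, emission 590 nm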
Lmaj promast: reduces viability of Leishmania major promastigotes. resazurin fluorescence viability. inhibition, % at 10 µM. 9% of 200,000 active. AID 1063; in the data active means inhibition above about 50%;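 further: promastigotes grown with compound for 44 hours at 28 °C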
Diaph act CS: activates diaphorase or chemically reduces, flagging diaphorase assay artifacts; Diaphorase/resazurin coupled assay, resorufin fluorescence, 16 min; hits give high values; 1 = vehicle wells, 0 = NADH-free wells; activation factor at 20 µM; 0.005% of 190,000 active; AID 1229;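 active means diaphorase activity raised at least twofold by the compound at 20 µM; inactive means activation factor below 2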
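Material: purified diaphorase enzyme from Clostridium kluyveri; Also added: 0.114 mM NADH and 0.1 mM resazurin, final amounts; Doses: single compound dose of 20 µM, 1% DMSO final; Times: 16 min enzyme reaction, ambient temperature; Detection: resorufin fluorescence, excitation 544 nm, emission 590 nm; Measure: increased resorufin signal from activators or reducing compounds.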
Of the large screens only hits and unclear results are named; the others gave an inactive call. Compounds with a hit are over-represented: about 10% of the library has one in this group of screens.

O=C(c1cccs1)[C@@H]1[C@@H]2C(=O)N(Cc3ccc4c(c3)OCO4)C(=O)[C@@H]2C2c3ccccc3C=CN21 (some centres undefined)	Lmaj promast 87.8
CSc1ccc(/C=C/C(=O)c2ccc(NC(=O)Cc3ccccc3)cc2)cc1	Lmaj promast 91
Cn1c(=O)c(C(=O)COc2ccc(F)cc2Cl)c(N)n(Cc2ccccc2)c1=O	Lmaj promast 56.0
NC(=O)CC(NSc1ccccc1[N+](=O)[O-])C(=O)O (centres undefined)	none
COc1ccc(NC(=O)CN(c2ccc([N+](=O)[O-])cc2)S(=O)(=O)c2ccccc2)cc1	none
O=C(O)c1cccc(N/N=C/c2ccc(F)c(F)c2)c1	PMI act satM6P 2.3
Cc1ccc(S(=O)(=O)/C(=C/Cl)NC(=O)c2ccccc2)cc1	Lmaj promast 99
O=C(NC12CC3CC(CC(C3)C1)C2)N(Cc1ccccc1)Cc1ccncc1	Lmaj promast 55
COCCn1c(=O)[nH]c2cc(C(=O)NCCc3ccc(S(N)(=O)=O)cc3)ccc2c1=O	none
C=C(C)c1cccc(C(C)(C)NC(=O)NC(c2ccccc2)c2ccc(OC)cc2)c1 (centres undefined)	Lmaj promast 98
COc1ccc(OCCOCCN2CCOCC2)cc1	none
COc1ccc(C(=O)Nc2ccc([N+](=O)[O-])cn2)c(OC)c1	none
CC1Nc2ccccc2C(=O)N1NC(=O)c1ccc(Br)cc1 (centres undefined)	none
COc1ccccc1OCCNC1CCCC1	none
COC(=O)C1=C(C)N(Cc2ccco2)C(=O)/C1=C\c1ccc([N+](=O)[O-])cc1	Lmaj promast 98.8
CCOc1ccccc1Nc1nc(-c2sc(NC(=O)c3ccco3)nc2C)cs1	Lmaj promast 99
COc1cccc(CNC(=O)C(c2ccc(Cl)cc2)C(C)C)c1 (centres undefined)	Lmaj promast 57.1
Brc1cc2c(cc1/C=N/Nc1nc(N3CCOCC3)nc(N3CCOCC3)n1)OCO2	none
CSc1nc(N2CCN(c3ccccc3Cl)CC2)c2ccccc2n1	WT yeast gro inh 63
Cc1nc(S/C(=C/c2ccc(-c3cccc(Cl)c3)o2)C(=O)O)n[nH]1	WT yeast gro inh 70.6
CCNC(=O)COC(=O)/C=C/c1cccc(F)c1	none
Cc1ccc(N=c2c([N+](=O)[O-])nn(-c3ccc4c(c3)OCCO4)n2O)c(Cl)c1	none
N#CC1=C(N)N(c2ccc(Oc3ccccc3)cc2)C(=O)C1	Lmaj promast 91
Cc1ccc(C(=O)NCCSc2ccccc2)cc1S(=O)(=O)Nc1ccccc1	none
O=C(CSc1ccc(-c2ccccn2)nn1)N1CCCC1	none
Cc1ccc(S(=O)(=O)NNC(=O)C(O)(c2ccccc2C)c2ccccc2C)cc1	none
O=C(/C=C/c1ccc([N+](=O)[O-])s1)N1CCCC1	Lmaj promast 88
Oc1ccc(Br)cc1/C=N/N1CCN(Cc2ccccc2)CC1	none
CCN(CC)C(CNS(=O)(=O)c1ccc(Cl)cc1)c1ccccc1 (centres undefined)	none
CCCN1C(=O)C(Cc2nc3ccccc3c(=O)n2-c2ccccc2)c2ccccc21 (centres undefined)	Lmaj promast 89.2
CCOc1ccc(-c2nnc(-c3ccccc3)o2)cc1	none
COc1ccc(CCNCC(O)Cn2c3ccccc3c3ccccc32)cc1OC (centres undefined)	Lmaj promast 100
CN(Cc1cccs1)c1nc(-c2cccnc2)nc2ccccc12	WT yeast gro inh 64.3
Fc1ccc(/C=N/Nc2ccccn2)cc1	Lmaj promast 69.2
O=C(Nc1ccccc1)c1ccc[nH]1	none
Fc1cccc(NC(=S)N2CCCC2)c1	Lmaj promast 63.3
COc1cc(/C=N/NC(=O)CN2CCCCC2)ccc1OCc1ccccc1	Lmaj promast 95
O=C(c1cccc([N+](=O)[O-])c1)N1CCN(c2cccc(Cl)c2)CC1	none
Cc1nc(N2CCN(S(=O)(=O)c3ccccc3C#N)CC2)c2c(-c3cccs3)csc2n1	none
